The source of these data is paper PMC7386824 (Journal of medicinal chemistry, 2020).

Entries after “also recorded” stand apart in the source; their conditions may differ.

The test system of data set [1] is HCMV Towne. The data set can be described thus: HCMV entry, indirect immunofluorescence assay for pp65. The class given is cell-based, human cytomegalovirus. Particulars: 24 h pretreatment; MLS8969 3 μM, heparin 30 μM, GCV 5 μM; IFA 2 hpi.
Data set [2] deals with HCMV Towne. The data set can be described thus: drug combination with letermovir, plaque reduction assay, Bliss model. Particulars: Human betaherpesvirus 5, read-out: EC50 (Compound 1, letermovir alone). The format is cell-based, human cytomegalovirus. A general note: In a plaque reduction assay, fewer plaques than in the control indicate reduced infectivity or spread.
The next data set deals with HSV1. In words: plaque reduction assay, HSV1 clinical isolate in Vero cells. The format is cell-based, herpes simplex 1.
The subject of a further data set is HSV2. The data set can be described thus: plaque reduction assay, HSV2 clinical isolate in Vero cells. The format is cell-based, herpes simplex 2.
For the next data set, the system named is EBV. In words: inhibition of lytic EBV replication in AKATA cells, real-time PCR. The class given is cell-based, Epstein Barr virus. (In qPCR the cycle at which signal appears reflects the starting amount.)
Another data set deals with MCMV Smith strain. In words: plaque reduction assay, MCMV in MEFs. The class given is cell-based, mouse CMV.
For data set [3], the system named is HCMV Towne. In words: Western blot of viral protein expression in HCMV-infected HFFs. The format is cell-based, human cytomegalovirus. On the technique in general: In western blotting, separated proteins are transferred to a membrane and probed.
Data set [4] relates to HCMV Towne. In words: viral DNA replication and DNA load in supernatants, US17 real-time PCR. The format is cell-based, human cytomegalovirus. Particulars: HCMV Towne MOI 0.1; NFU1827 5 μM, MLS8554 2 μM, MLS8091 1.5 μM, NCGC2955 3 μM; GCV 5 μM.
Data set [5] relates to HCMV Towne. In words: add-on and removal assays, luciferase activity at 72 hpi. The class given is cell-based, human cytomegalovirus. Particulars: for timing of activity in the add-on assay / timing of activity in the removal assay: compared with GCV; for HCMV suppression when compound removed at 6 h (removal assay) / activity when added at or after 24 hpi (add-on assay): HCMV Towne MOI 1, luciferase 72 hpi; for time of anti-HCMV activity: add-on and removal assays.

Data set [6] concerns HCMV Towne (pp28-luciferase). In words: pp28-luciferase recombinant HCMV Towne, luciferase activity at 72 hpi in HFFs. The format is cell-based, human cytomegalovirus.
For another data set, the system named is MEFs. The data set can be described thus: toxicity to MEFs. The class given is cell-based, mouse. In a few lines:
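Uninfected mouse embryonic fibroblasts were exposed to test compound for 72 h or 8–10 days, the same time points as the antiviral assays. MTT (5 mg/mL stock in PBS) was then added, the plates were shaken at 150 rpm for 5 min and incubated at 37 °C for 2–3 h. Formazan formed by living cells was read as absorbance at 560 nm.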

Turning to `Nc1nc2c(ncn2COC(CO)CO)c(=O)[nH]1` [GCV, Ganciclovir], in the data set on HCMV Towne [1], the “inhibition of HCMV entry (pp65 nuclear staining)” value (from here on “inhibition of HCMV entry”) was “did not affect pp65 nuclear staining”.

What is called EC50 is the midpoint of the concentration-response curve. As for `COc1cccc(N2CCN(C3=Nc4c(F)cccc4[C@H](CC(=O)O)N3c3cc(C(F)(F)F)ccc3OC)CC2)c1` [Letermovir], the concentration for a half-maximal effect (EC50) in the data set with HCMV Towne [2] amounted to 1.1 ± 0.1 nM.

Regarding `Nc1c(S(=O)(=O)c2cccs2)c2nc3ccccc3nc2n1Cc1ccccc1` [MLS8091], the “activity against HSV1 (in words)” value with HSV1 is listed as “did not inhibit”. In addition, the “activity against HSV2 (in words)” value in the data set with HSV2 is given as “did not inhibit”. Also, the “activity against EBV (in words)” value in the data set with EBV was “did not inhibit; also recorded: not active”. Also, the “activity against MCMV (in words)” value in the data set on MCMV Smith strain was “did not inhibit”. In addition, the “viral protein expression (Western blot)” value with HCMV Towne [3] (MOI 1, 72 hpi) is on record as “Inhibition of all viral proteins”. For the same compound, in the data set on HCMV Towne [4], the “viral DNA replication in cells” value is given as “higher than that achieved with GCV” and the “viral DNA yield in supernatants” value is “not significantly different from GCV”. In the data set with HCMV Towne [5], the “timing of activity in the add-on assay” value is on record as “overlapped with that of GCV” and the “timing of activity in the removal assay” value is given as “showed earlier effects”.

As for `CCc1ccc(NC(=O)[C@H](Cc2c[nH]c3ccccc23)NC(=O)[C@@H]2Cc3ccccc3CN2)cc1` [MLS8554], the “activity against HSV1 (in words)” value in the data set with HSV1 is given as “active”. In addition, the “activity against HSV2 (in words)” value with HSV2 is “active”. Also, the “viral protein expression (Western blot)” value with HCMV Towne [3] (MOI 1, 72 hpi) is “reduced IE2, UL44, UL84 and pp65 protein levels”. In the data set on HCMV Towne [4], the “viral DNA replication in cells” value is listed as “significantly reduced” and the “viral DNA yield in supernatants” value is recorded as “significantly reduced”. Moreover, in the data set with HCMV Towne [5], the “HCMV suppression when compound removed at 6 h (removal assay)” value is listed as “near complete”, the “activity when added at or after 24 hpi (add-on assay)” value is reported as “activity was significantly reduced” and the “time of anti-HCMV activity” value was 0–24 hpi.

Turning to `COc1ccc(Cl)cc1C(=O)Nc1ccc(NC(=O)c2ccco2)cc1` [MLS8969], in [6] (compound added after infection, MOI of 1 PFU/cell, 72 hpi), the “reduction of luciferase activity” value is “minimal reduction in luciferase activity”. The “inhibition of luciferase activity” value in [6] (compound added before infection, range of MOIs) is listed as “MOI-dependent inhibition of luciferase activity”. The “activity against HSV1 (in words)” value in the data set with HSV1 is “did not inhibit”. Further, the “activity against HSV2 (in words)” value with HSV2 is reported as “did not inhibit”. Also, the “activity against EBV (in words)” value with EBV is “did not inhibit”. The “activity against MCMV (in words)” value in the data set on MCMV Smith strain was “did not inhibit”. In addition, in the data set on HCMV Towne [1], the “inhibition of HCMV entry” value is “inhibited HCMV entry only at MOI of 0.1”. In addition, the “viral protein expression (Western blot)” value in the data set on HCMV Towne [3] (MOI 1, 72 hpi) is “no inhibition of viral protein expression”; with HCMV Towne [3] (pretreatment followed by infection at low MOI (0.01), 72 hpi) it was “decreased IE1/2, pp65, UL84 and UL44 protein levels”.

As to `CC(C)NC(=O)C1CCN(C(=O)c2cc3sccc3n2Cc2ccc(Cl)cc2)CC1` [NCGC2955, 1-(4-(4-chIorobenzyl)-4H-thieno[3,2-b]pyrrole-5-carbonyl)-N-isopropyIpiperidine-4-carboxamide], in data set [6], the “dose response in pp28-luciferase assay” value is recorded as “did not show a full dose response”. For the same compound, in the data set on MEFs, the “concentration at which toxicity to MEFs was observed” value is ≥ 10 µM. The “viral protein expression (Western blot)” value in the data set on HCMV Towne [3] (MOI 1, 72 hpi) is “strong reduction in viral protein expression including IE1 and IE2”. Also, in the data set on HCMV Towne [4], the “viral DNA replication in cells” value was “modest” and the “viral DNA yield in supernatants” value was “modest”. Also, in the data set with HCMV Towne [5], the “timing of activity in the add-on assay” value is on record as “overlapped with that of GCV” and the “timing of activity in the removal assay” value is recorded as “longer activity than GCV”.

For the compound `CCN1CCN(CCCNC(=O)c2ccc3c(c2)sc2nc(-c4ccc(OC)cc4)cn23)CC1` [NFU1827, N-[3-(4-ethylpiperazin-1-yl)propyl]-4-(4-methoxyphenyl)-7-thia-2,5-diazatricyclo [6.4.0.02,6] dodeca-1(8),3,5,9,11-pentaene-10-carboxamide], the “activity against HSV1 (in words)” value with HSV1 is given as “no activity”. For the same compound, the “activity against HSV2 (in words)” value in the data set on HSV2 is “no activity”. Further, the “activity against MCMV (in words)” value in the data set on MCMV Smith strain is given as “no activity”. Further, the “viral protein expression (Western blot)” value in the data set on HCMV Towne [3] (MOI 1, 72 hpi) is “reduced the level of both IE1 and IE2”. Besides, in the data set with HCMV Towne [4], the “viral DNA replication in cells” value is given as “significantly reduced” and the “viral DNA yield in supernatants” value was “significantly reduced”. Also, in the data set on HCMV Towne [5], the “HCMV suppression when compound removed at 6 h (removal assay)” value is given as “significant HCMV suppression”, the “activity when added at or after 24 hpi (add-on assay)” value is listed as “lost its ability to inhibit HCMV” and the “time of anti-HCMV activity” value is listed as 0–24 hpi.

As for Heparin, in the data set with HCMV Towne [1], the “inhibition of HCMV entry” value is reported as “inhibited HCMV entry”.
